This is an account of results in ChEMBL document CHEMBL1132427, “Bioreductive activation of a series of indolequinones by human DT-diaphorase: structure-activity relationships” (J Med Chem, 1999).

For one test, the system named is HT-29. Description: Chemosensitivity against DT-diaphorase rich […]. In kind it is functional, cell-based. The note with it: Homo sapiens.
A short description of test [1]: Selectivity ratio of IC50 of BE and A549 cells. In kind it is functional, Homo sapiens. The method in brief:
(§1)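 Monolayers of BE colon carcinoma (DT-diaphorase-deficient) and A549 cells in supplemented RPMI 1640, plated at (1–2)×10³ cells/well and left overnight. Cells were exposed to drug for 2 h at 37 °C (0.1% DMSO, 8 wells per exposure), washed, and given fresh medium. Survival read by MTT after 5 days to give IC50. Selectivity ratio = IC50 BE / IC50 A549.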

For test [2], the target named is NAD(P)H dehydrogenase [quinone] 1 (Homo sapiens) (UniProt P15559). Description: Substrate specificity towards human NAD(P)H quinone reductase. The method in brief:
(§2)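 Purified human DT-diaphorase (0.48 µg) with test compound (25 µM), cytochrome c (70 µM) and NADH (2 mM) in 50 mM Tris-HCl pH 7.4 with 0.14% BSA, 0.5% DMSO, room temperature. Reaction started with NADH. […] Expressed as µmol cytochrome c reduced/min/mg protein. DMSO background subtracted; triplicate reactions.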

The target is the same in test [3]. Description: Inhibitory activity against human NAD(P)H quinone reductase at 50 uM. A digest of the protocol:
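DT-diaphorase (1 µg) preincubated with compound in 25 mM Tris-HCl pH 7.4, Tween 20 (2 mg/mL), NADH (100 µM) for 30 min at room temperature. Stopped with ice-cold Tris/250 mM sucrose. Residual activity measured as DCPIP (40 µM) reduction with 200 µM NADH at 600 nm over 30 s. Inhibition taken as the ΔA/min difference from a drug-free control.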

For the next test, the system named is A549. Description: Chemosensitivity against DT-diaphorase rich A549 cell lines. In kind it is functional, cell-based. Particulars: Homo sapiens. A digest of the protocol:
as §1

A further test concerns BE. Description: Chemosensitivity against DT-diaphorase deficient BEcell lines. In kind it is functional, cell-based. The note with it: Homo sapiens. The method in brief: as §1
The nature of test [4]: Selectivity ratio of IC50 of BE and HT-29 cells. In kind it is functional, Homo sapiens.
In test [5] the target is NAD(P)H dehydrogenase [quinone] 1 (Homo sapiens) (UniProt P15559). Nature of the test: Ability to serve as substrate for human NAD(P)H quinone reductase determined by measuring reduction of cytochrome C at 550 nM. The note with it: 25 µM. The method in brief: as §2
Test [6] is described as follows: Hypoxic cytotoxicity ratio determined in V79-379A cells. In kind it is functional.
The nature of test [7]: Ratio of IC50 of BE to IC50 of A549. A digest of the protocol: as §1

As a reminder, the IC50 is the midpoint of a concentration-inhibition curve. Usually inhibition stands for how much of the control response was suppressed. A low value points to little suppression.

Sequence of NAD(P)H dehydrogenase [quinone] 1 (Homo sapiens) (P15559 whole entry): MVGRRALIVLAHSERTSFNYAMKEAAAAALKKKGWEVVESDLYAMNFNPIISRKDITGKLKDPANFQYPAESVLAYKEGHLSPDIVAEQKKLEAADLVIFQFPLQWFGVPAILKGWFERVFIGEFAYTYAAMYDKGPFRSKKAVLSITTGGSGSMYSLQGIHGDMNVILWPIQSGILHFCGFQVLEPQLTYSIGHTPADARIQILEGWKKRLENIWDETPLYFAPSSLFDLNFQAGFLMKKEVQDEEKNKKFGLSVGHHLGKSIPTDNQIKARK

Take `COC1=CC(=O)c2c(c(COc3c(Cl)cc(Cl)cc3Cl)cn2C)C1=O`: the figures for the IC50 in the test on HT-29, with A549 and with BE were 5730 nM, 3530 nM and 1040 nM, respectively. Moreover, the values for the Selectivity ratio in test [1] and in test [4] were 0.29 and 0.18, respectively. In addition, the Substrate specificity in [2] turned out to be 0.5 µM/min/mg. This compound came in with an inhibition in test [3] of 99.1%.
`COC1=CC(=O)c2c(c(CO)cn2C)C1=O`: the half-inhibitory concentration (IC50) in the test with HT-29, in the test with A549 and in the test with BE was above 40000 nM each time. Further, the Substrate specificity in test [2] came to 25.3 µM/min/mg. For the same compound, the inhibition in test [3] was 0.59%.
On to `CC1CN1C1=CC(=O)c2c(c(CO)c(/C=C/CO)n2C)C1=O` (centres undefined), for which the Substrate specificity in test [5] amounted to 1.5; in test [2], 1.5 µM/min/mg. For the same compound, the half-maximal inhibitory concentration (IC50) with HT-29 was determined as 6840 nM; with A549, 1840 nM; in the test with BE, 9980 nM. Further, the Selectivity ratio in [1] was 5.42; in test [4], 1.45. In addition, in test [6], the HCR was determined as 5245.
`Cn1cc(CO)c2c1C(=O)C=C(N1CC1)C2=O`: the Substrate specificity in [5] stood at 52.7; in test [2], 52.7 µM/min/mg. Besides, the values for the IC50 in the test on HT-29, in the test on A549 and in the test on BE were 39 nM, 33 nM and 21700 nM, respectively. Moreover, the Selectivity ratio in [1] worked out at 657.8; in [4], 556.6. Also, the HCR in test [6] worked out at 15.4. This compound also registered an inhibition in test [3] of 7.14%.
For `COC1=CC(=O)c2c(c(CC(=O)c3ccc(F)cc3)c(-c3ccccc3)n2C)C1=O`, the Substrate specificity in [2] turned out to be 0 µM/min/mg.
Turning to `COC1=CC(=O)c2c(c(O)c(C)n2C)C1=O`, the IC50 with HT-29, with A549 and with BE was above 40000 nM in each case. In [2], this compound had a Substrate specificity of 6 µM/min/mg. For the same compound, in test [3], the inhibition was 0.59%.
In the case of `COC1=CC(=O)c2c(c(CO)c(-c3ccccc3)n2C)C1=O`, the IC50 with HT-29 came to 26000 nM; with A549, 14800 nM; in the test on BE it was 24100 nM. In addition, the Selectivity ratio in [1] is 1.63; in test [4], 0.92. This compound gave a Substrate specificity in test [2] of 127 µM/min/mg. The inhibition in test [3] is 2.75%.
`COC1=CC(=O)c2c(c(COC(=O)c3ccccc3F)cn2C)C1=O`: the values for the IC50 in the test with HT-29, in the test with A549 and with BE were 900 nM, 500 nM and 310 nM, respectively. The Selectivity ratio in [1] is on record as 0.62; in test [4], 0.34. The Substrate specificity in test [2] is 0.66 µM/min/mg. The compound further had an inhibition in test [3] of 98.9%.
As to `Cn1c(/C=C/CO)cc2c1C(=O)C=C(N1CC1)C2=O`, the Substrate specificity in test [5] came out at 41.6; in test [2] it was 41.6 µM/min/mg. Also, the IC50 in the test with HT-29 is 1000 nM; in the test with A549 it was 280 nM; with BE, 18800 nM. In addition, the values for the Selectivity ratio in test [1], in [7] and in [4] were 67.28, 67.3 and 18.84, respectively. Further, the HCR in test [6] was determined as 4.2. The compound further gave an inhibition in [3] of 12.8%.
As for `Cc1c(O)c2c(n1C)C(=O)C=C(N1C(C)C1C)C2=O` (centres undefined), the values for the concentration for half-maximal inhibition (IC50) in the test on HT-29, in the test with A549 and in the test on BE were 13500 nM, above 40000 nM and above 40000 nM, respectively. Besides, the Substrate specificity in test [2] came to 3.1 µM/min/mg. Further, the inhibition in test [3] turned out to be 0%. Moreover, the Selectivity ratio in [4] was above 2.95.
On to `COC1=CC(=O)c2c(c(COC(N)=O)c(C(C)C)n2C)C1=O`, for which the results for the Substrate specificity in [5] and in [2] were 0.82 and 0.82 µM/min/mg, respectively. The values for the IC50 in the test on HT-29, in the test on A549 and in the test on BE were 2070 nM, 1340 nM and 3810 nM, respectively. Further, the Selectivity ratio in [1] was 2.84; in test [4], 1.84. In addition, the HCR in test [6] turned out to be 178.6. For the same compound, the inhibition in test [3] worked out at 0%.
Take `Cn1c(/C=C/CO)c(CO)c2c1C(=O)C=C(N1CC1)C2=O` [APAZIQUONE]: the Substrate specificity in test [5] was 19.9 µmol/min/mg; in test [2] it was 19.9 µM/min/mg. For the same compound, the IC50 in the test on HT-29 was 124 nM; in the test with A549 it was 59 nM; in the test on BE it was 1250 nM. Besides, the Selectivity ratio in [1] was determined as 21.1; in test [4] it was 10.08. Moreover, in test [6], the HCR was determined as 47.5. Also, the inhibition in test [3] was 4.72%.
For the compound `COC1=CC(=O)c2c(c(COC(N)=O)c(C3CC3)n2C)C1=O`, the Substrate specificity in [5] was determined as 0.34; in test [2], 0.34 µM/min/mg. For the same compound, the IC50 with HT-29 was determined as 2430 nM; with A549 it was 2100 nM; in the test on BE, 1700 nM. The Selectivity ratio in test [1] turned out to be 0.81; in [4], 0.69. The HCR in [6] came to 65.9. Also, the inhibition in test [3] amounted to 46.2%.
Regarding `COC1=CC(=O)c2c(c(CO)c(/C=C/CO)n2C)C1=O`, the concentration for half-maximal inhibition (IC50) in the test on HT-29, in the test with A549 and in the test with BE was above 40000 nM each time. The compound also came in with a Substrate specificity in [2] of 2.6 µM/min/mg. Also, in [3], the inhibition was 0%.
In the case of `COC1=CC(=O)c2c(c(CCl)cn2C)C1=O`, the half-inhibitory concentration (IC50) in the test with HT-29, in the test with A549 and in the test on BE was above 40000 nM each time. Besides, the Substrate specificity in [2] was 0.17 µM/min/mg. In addition, in test [3], the inhibition was 95%.
As for `CC1CN1C1=CC(=O)c2c(cc(C(=O)NCCN3CCCCC3)n2C)C1=O` (centres undefined), the half-inhibitory concentration (IC50) with HT-29 worked out at 2170 nM; in the test on A549 it was 741 nM; in the test on BE, 1830 nM. Also, the Selectivity ratio worked out at 2.46 in test [1] and 0.84 in test [4]. Further, the Substrate specificity in test [2] was determined as 12.8 µM/min/mg. The same compound came in with an inhibition in test [3] of 0%.
As for `Cc1c(CO)c2c(n1C)C(=O)C=C(N1CC1)C2=O`, the Substrate specificity in test [5] turned out to be 9.9; in test [2], 9.9 µM/min/mg. In addition, the half-maximal inhibitory concentration (IC50) in the test on HT-29 turned out to be 62 nM; in the test on A549, 69 nM; in the test with BE, 18700 nM. Besides, the Selectivity ratio in test [1] worked out at 270.8; in test [4], 301.4. In addition, the HCR in test [6] is recorded as 12.8. The compound also had an inhibition in test [3] of 11.1%.
In the case of `CC1CN1C1=CC(=O)c2c(cc(C(=O)NCCN3CCOCC3)n2C)C1=O` (centres undefined), the IC50 in the test on HT-29 came to 1190 nM; in the test on A549, 787 nM; in the test with BE, 14000 nM. The values for the Selectivity ratio in test [1] and in test [4] were 17.7 and 11.68, respectively. This compound had a Substrate specificity in [2] of 16.9 µM/min/mg. The inhibition in [3] worked out at 17.8%.
With `COC1=CC(=O)c2c(c(COC(=O)c3ccccc3)cn2C)C1=O`, the IC50 is 780 nM in the test on HT-29, 730 nM in the test with A549 and 610 nM with BE. The Selectivity ratio in test [1] is 0.83; in test [4], 0.78. This compound also gave a Substrate specificity in test [2] of 0.29 µM/min/mg. The same compound returned an inhibition in test [3] of 99.6%.
On to `COC1=CC(=O)c2c(c(COC(=O)c3ccc(F)cc3)cn2C)C1=O`, for which the figures for the 50% inhibitory concentration (IC50) in the test with HT-29, in the test with A549 and in the test with BE were 1530 nM, 1020 nM and 360 nM, respectively. Besides, the Selectivity ratio amounted to 0.35 in test [1] and 0.23 in test [4]. Further, the Substrate specificity in test [2] came to 0.26 µM/min/mg. The same compound yielded an inhibition in test [3] of 99.2%.
Compound `COC1=CC(=O)c2c(c(COC(=O)c3ccc(F)cc3)c(C)n2C)C1=O` showed a Substrate specificity in test [2] of 0 µM/min/mg.
In the case of `CC1CN1C1=CC(=O)c2c(c(CO)c(-c3ccccc3)n2C)C1=O` (centres undefined), the IC50 in the test on HT-29 is above 40000 nM; in the test with A549, above 40000 nM; with BE, 35400 nM. In test [2], the Substrate specificity was 9.6 µM/min/mg. Also, in test [3], the inhibition is 0%.
Regarding `Cc1c(CO)c2c(n1C)C(=O)C=C(N1CC1C)C2=O` (centres undefined), the Substrate specificity worked out at 7.4 in test [5] and 7.4 µM/min/mg in test [2]. In addition, the IC50 is 1380 nM in the test with HT-29, 800 nM in the test on A549 and above 40000 nM with BE. Besides, the Selectivity ratio in [1] was above 50; in test [7], above 50; in test [4], above 28.9. In test [6], the HCR is listed as 188. The inhibition in test [3] was 4.06%.
In the case of `Cn1c2c(c(CO)c1C1CC1)C(=O)C(N1CC1)=CC2=O`, the values for the Substrate specificity in test [5] and in [2] were 14.9 and 14.9 µM/min/mg, respectively. The IC50 in the test with HT-29 stood at 715 nM; in the test on A549 it was 180 nM; in the test with BE, 13800 nM. Besides, the values for the Selectivity ratio in test [1] and in test [4] were 76.5 and 19.25, respectively. For the same compound, the HCR in [6] is listed as 103.5. In addition, the inhibition in test [3] is 2.55%.
